Screening results as filed in PubChem BioAssay.
Keap1-Nrf2 PPI: Keap1-Nrf2 protein-protein interaction inhibitors, primary screen, biochemical, fluorescence polarization, single point; Kelch-like ECH-associated protein 1 (Homo sapiens), Q14145; Keap1 Kelch-Nrf2 peptide fluorescence polarization, 1536-well; inhibition, % at 9.4 µM; hit rate 0.15% among 340,000; AID 504523, 2011; in the data active means inhibition above about 12%;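 further: human Keap1 Kelch domain with fluorescein labeled Nrf2 9mer peptide probe; higher means more block of Keap1 binding to Nrf2 peptide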
CAL PDZ FP-1: CAL PDZ peptide-binding inhibitors, primary screen, biochemical, fluorescence polarization, Cer-tagged CAL PDZ, HTS; Golgi-associated PDZ and coiled-coil motif-containing protein (Homo sapiens), Q9HD26; inhibition, % at 20 µM; purified CAL PDZ, TMR-peptide fluorescence polarization, 1 h; hit rate 0.02% among 330,000;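 active means highest replicate inhibition of at least 40%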
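Control set: unlabelled peptide and DMSO controls / Material: purified CerCALP PDZ construct / Timing: 1 h incubation at room temperature before polarization reading / Doses: 20 µM, one dose / Detection: fluorescence polarization (mP)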
LANA-H2A inh: blockers of LANA interaction with H2A/H2B – biochemical, FP readout, HTS, primary screen | Protein LANA1 (Human herpesvirus 8 type P (isolate GK18)), Q9QR71 | cell-free LANA-H2A/H2B peptide, fluorescence polarization | inhibition, % (concentration not given with the values) | hit rate 0.6% among 320,000; in the data active means inhibition mostly above about 10%, no sharp cut-off; inactive means mostly below about 6.7%
Target sequence (Q9QR71 whole entry, looked up): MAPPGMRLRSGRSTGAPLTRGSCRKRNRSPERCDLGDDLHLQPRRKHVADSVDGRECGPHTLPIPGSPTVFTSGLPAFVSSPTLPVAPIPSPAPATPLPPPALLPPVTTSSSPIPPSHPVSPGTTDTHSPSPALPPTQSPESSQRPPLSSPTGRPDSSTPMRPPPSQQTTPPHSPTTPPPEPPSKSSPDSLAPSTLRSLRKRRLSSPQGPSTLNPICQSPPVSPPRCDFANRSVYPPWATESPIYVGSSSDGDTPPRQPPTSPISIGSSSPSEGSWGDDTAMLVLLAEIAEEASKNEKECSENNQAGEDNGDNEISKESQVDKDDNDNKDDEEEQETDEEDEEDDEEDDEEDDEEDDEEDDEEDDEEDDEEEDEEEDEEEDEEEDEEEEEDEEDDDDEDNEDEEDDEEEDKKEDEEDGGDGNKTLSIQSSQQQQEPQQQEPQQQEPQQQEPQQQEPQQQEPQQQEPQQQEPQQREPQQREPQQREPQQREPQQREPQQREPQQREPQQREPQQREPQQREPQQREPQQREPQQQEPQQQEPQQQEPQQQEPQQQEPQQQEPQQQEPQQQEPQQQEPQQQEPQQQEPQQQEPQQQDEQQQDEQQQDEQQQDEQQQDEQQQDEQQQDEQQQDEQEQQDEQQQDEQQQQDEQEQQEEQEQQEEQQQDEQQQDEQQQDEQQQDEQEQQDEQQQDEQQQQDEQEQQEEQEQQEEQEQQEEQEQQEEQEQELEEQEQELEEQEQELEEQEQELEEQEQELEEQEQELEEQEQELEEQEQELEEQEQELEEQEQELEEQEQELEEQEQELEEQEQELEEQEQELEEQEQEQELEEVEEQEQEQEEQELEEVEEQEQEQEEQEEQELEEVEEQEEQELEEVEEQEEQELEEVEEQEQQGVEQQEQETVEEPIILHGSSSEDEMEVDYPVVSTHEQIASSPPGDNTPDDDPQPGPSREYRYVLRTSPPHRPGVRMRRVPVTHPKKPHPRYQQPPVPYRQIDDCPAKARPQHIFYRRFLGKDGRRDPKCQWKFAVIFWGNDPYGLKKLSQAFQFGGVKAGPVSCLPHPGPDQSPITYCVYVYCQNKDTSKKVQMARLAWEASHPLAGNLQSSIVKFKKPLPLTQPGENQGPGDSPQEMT
CaV13 FRET inh: Primary screen for inhibitors of IQ motif and Ca2+-dependent inactivation inhibitor domain binding in CACNA1D, Förster resonance energy transfer in living cells, …. HEK cells, CFP/YFP FRET ICDI-IQ, plate reader, 10 min; percent FRET-ratio fall versus neutral wells. inhibition, % at 12.3 µM. hit rate 0.098% among 340,000. AID 743397;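 active means mean replicate inhibition of at least 30% and at least 1% of replicates passing that level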
CAL PDZ FP-2: untagged CAL PDZ binding inhibitors, primary screen, biochemical, fluorescence polarization, HTS; Golgi-associated PDZ and coiled-coil motif-containing protein (Homo sapiens), Q9HD26; purified CAL PDZ, TMR-peptide fluorescence polarization, 1 h; inhibition, % at 24.9 µM; hit rate 0.92% among 300,000;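 active means mean inhibition of at least 30% with at least half of replicates also reaching 30%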
C-LANA FP: inhibitors of KSHV C-LANA binding to DNA, primary screen, biochemical, fluorescence polarization, FAM-LBS DNA, MBP-C-LANA, single point. Kaposi's sarcoma herpesvirus LANA C-terminal domain (residues 932-1162) DNA binding. inhibition, % at 9 µM. hit rate 0.078% among 340,000. AID 504423, 2011;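 active means highest replicate inhibition at or above 60% at 9 µM, even if other replicates fall short; inactive means all replicates below 60% inhibition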
Keap1 Kelch bind: Keap1 Kelch domain binders by thermal stabilisation, dose response, biophysical, thermal shift, RT-PCR instrument, cherry-pick; shares compounds with Keap1-Nrf2 PPI; delta Tm; stronger effect = higher value; max delta Tm, degrees C; hit rate 8% among 400; AID 651823, 2012; in the data active means max delta Tm above about 0.48 degrees C
Dye-only ctr: Sypro Orange dye melt without protein, dose response, artefact control for Keap1-Nrf2 interaction inhibitor project, biochemical, thermal shift counterscreen, cherry-pick; Sypro Orange dye-only thermal melt, no protein, delta Tm; top dose 26 µM; delta Tm, degrees C (test concentration not listed); shares compounds with Keap1-Nrf2 PPI; AID 651858, 2012; 140 tested, under 10 active;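 active means at highest dose tested, delta Tm positive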
Of the large screens only hits and unclear results are named; the others gave an inactive call (follow-up assays come after a bar, where shown). An excerpt weighted towards active compounds, which were near 1.5% of everything screened.

CC(C)Oc1ccc(CN2CCC(n3nccc3NC(=O)C3CC3)CC2)cc1	none (no result: CAL PDZ FP-2)
Cc1ccc(CN2C(=NC(=O)CCC(=O)O)SC3CS(=O)(=O)CC32)cc1 (centres undefined)	none
Cc1ccc(COC(=O)CCc2nc3ccccc3c(=O)[nH]2)cc1	none
COC(=O)C1C(O)=C(C=NCc2ccccc2)C(=O)CC1(C)C (centres undefined)	none
O=C1NC(c2cc(Cl)cc([N+](=O)[O-])c2O)Nc2ccccc21 (centres undefined)	Keap1-Nrf2 PPI 49 | Keap1 Kelch bind inactive
CC(OC(=O)c1ccc([N+](=O)[O-])o1)C(=O)NC1CCCCC1C (centres undefined)	Keap1-Nrf2 PPI 21 (no result: CAL PDZ FP-2) | Keap1 Kelch bind inactive
N#Cc1cc2c([nH]c1=S)CCCC2	none
Cc1[nH]nc2c1C(CC(C)C)C(C#N)=C(N)O2 (centres undefined)	Keap1-Nrf2 PPI 46 (no result: CAL PDZ FP-2) | Keap1 Kelch bind inactive | Dye-only ctr inactive
Cc1n[nH]c(C)c1N1C(=O)c2cccc3c(N4CCCCCC4)ccc(c23)C1=O	Keap1-Nrf2 PPI 16, LANA-H2A inh 65 | Keap1 Kelch bind inactive
Cc1ccc(-n2nnnc2SCC(=O)c2c(N)n(C3CC3)c(=O)[nH]c2=O)cc1	Keap1-Nrf2 PPI 42, LANA-H2A inh 17 (no result: CAL PDZ FP-2) | Keap1 Kelch bind inactive
O=C(C1=NN(c2ccccc2)C2C(=O)N(c3ccccc3)C(=O)C12)c1ccccc1 (centres undefined)	Keap1-Nrf2 PPI 54, CaV13 FRET inh active | Keap1 Kelch bind inactive | Dye-only ctr inactive
Cn1cc(CCOCc2ccccn2)c2ccccc21	none (no result: Keap1-Nrf2 PPI, CAL PDZ FP-1, LANA-H2A inh, CAL PDZ FP-2, C-LANA FP)
Cc1cccc(C)c1-c1ccc(CN2C(CC(C)C)C(=O)N(Cc3cn(CCO)nn3)CCS2(=O)=O)cc1 (centres undefined)	none (no result: LANA-H2A inh)
COc1ccc(S(=O)(=O)NCC(c2ccc3c(c2)OCO3)N2CCOCC2)cc1 (centres undefined)	none
O=C(COC(=O)c1cccnc1Cl)Nc1ccc(N2CCCCC2)cc1	Keap1-Nrf2 PPI 43, LANA-H2A inh active (no result: CAL PDZ FP-2, C-LANA FP) | Keap1 Kelch bind inactive | Dye-only ctr inactive
CCOC(=O)c1ccccc1NC(=O)COC(=O)CC1CCCCC1	none
O=C(NCc1ccc(F)cc1)c1cc(C2CCCCN2S(=O)(=O)c2ccc(F)cc2F)on1 (centres undefined)	none (no result: Keap1-Nrf2 PPI, CAL PDZ FP-1, LANA-H2A inh, CAL PDZ FP-2, C-LANA FP)
COc1cc(/C=C/C(=O)OCC(=O)c2ccc3c(c2)NC(=O)CO3)ccc1OC(F)F	Keap1-Nrf2 PPI 21 (no result: CAL PDZ FP-2) | Keap1 Kelch bind inactive | Dye-only ctr inactive
CCOC(=O)CN1C(=O)[C@]2(OCCC=C[C@H]2C)c2ccccc21	none (no result: Keap1-Nrf2 PPI, CAL PDZ FP-1, LANA-H2A inh, CAL PDZ FP-2, C-LANA FP)
CC(C)(C)c1ccccc1NC(=O)NC1CCN(Cc2c(F)cccc2Cl)CC1	Keap1-Nrf2 PPI 21 (no result: CAL PDZ FP-2) | Keap1 Kelch bind inactive
Cc1ccsc1/C=C(\CC(=O)O)c1nc2ccccc2o1	none
Cc1noc(C)c1CSc1nc2ccccc2c(=O)n1-c1ccccc1	none
CCOC(=O)C1=C(C)NC(C)=C(C(=O)OCC)C1c1ccc([N+](=O)[O-])s1	Keap1-Nrf2 PPI 39 (no result: CAL PDZ FP-2) | Keap1 Kelch bind inactive
O=C(NC(c1ccccc1)c1ccccc1)c1ccccc1	none (no result: LANA-H2A inh)
Cc1ccc(C(=O)Nc2ccc(S(=O)(=O)NCc3ccco3)cc2)cc1	none (no result: CAL PDZ FP-2)
Cc1ccc2cc(CN(CCCO)S(=O)(=O)c3cccc4nsnc34)c(=O)[nH]c2c1C	Keap1-Nrf2 PPI 14 | Keap1 Kelch bind inactive | Dye-only ctr inactive
C=CCOc1ccc(CNc2ccc(NC(=O)CC(C)C)cc2)cc1OC	Keap1-Nrf2 PPI 17 | Keap1 Kelch bind inactive
CC[C@@H]1C=C(C(=O)O)[C@H](c2ccc(Cl)c(Cl)c2)N1S(=O)(=O)c1ccc(C)cc1	none
O=C(CSc1nnnn1-c1ccc(Cl)cc1)NC1CCS(=O)(=O)C1 (centres undefined)	none
O=C(NNc1cc(Cl)ccc1Cl)c1cccs1	Keap1-Nrf2 PPI 31 (no result: CAL PDZ FP-2) | Keap1 Kelch bind inactive
O=C(O)c1cccc(-n2cccc2/C=C2/NC(=O)N(c3ccc(Cl)cc3)C2=O)c1	Keap1-Nrf2 PPI 19, C-LANA FP 110 (no result: CAL PDZ FP-1, LANA-H2A inh) | Keap1 Kelch bind inactive
COC(=O)CCCC1=CC2=C(c3ccccc3)C(=O)C(C)(OC(=O)C3CCCC3)C(=O)C2=CN1c1ccccc1 (centres undefined)	none
O=C1c2cccc3c(O)ccc(c23)C(=O)N1Cc1ccco1	Keap1-Nrf2 PPI 37, C-LANA FP 76 (no result: LANA-H2A inh) | Keap1 Kelch bind inactive
CCOC(=O)c1cnc2nc(Cc3ccccc3)[nH]n2c1=O	none (no result: CAL PDZ FP-2)
CCN(CC)c1ccc2cc(S(=O)(=O)c3ccc(Cl)cc3)c(=O)oc2c1	Keap1-Nrf2 PPI 33, LANA-H2A inh 39, CaV13 FRET inh active (no result: CAL PDZ FP-2) | Keap1 Kelch bind inactive | Dye-only ctr inactive
O=C1CCCc2oc3c(cc(NS(=O)(=O)c4ccc5c6c(cccc46)C(=O)N5)c4ccccc43)c21	Keap1-Nrf2 PPI 24 | Keap1 Kelch bind 1.6
C[C@H]1CN(S(=O)(=O)C(C)(C)C)[C@@H](CCO)/C1=C\CCO	none (no result: Keap1-Nrf2 PPI, CAL PDZ FP-1, LANA-H2A inh, CAL PDZ FP-2, C-LANA FP)
COc1ccc(NC(=O)Cc2ccsc2)cc1S(=O)(=O)N1CCOCC1	Keap1-Nrf2 PPI 46 (no result: CAL PDZ FP-2) | Keap1 Kelch bind inactive
Cc1ccc2cc(CN(CCCO)S(=O)(=O)c3ccccc3F)c(=O)[nH]c2c1C	none
CCNC(=O)C1(C)CCN(C(=O)c2ccc(-c3ccccc3)cc2)C1 (centres undefined)	none (no result: Keap1-Nrf2 PPI, CAL PDZ FP-1, LANA-H2A inh, CAL PDZ FP-2, C-LANA FP)
O=C(COC(=O)c1ccc([N+](=O)[O-])s1)Nc1cccc(S(=O)(=O)NC2=NCCCCC2)c1	Keap1-Nrf2 PPI 53 | Keap1 Kelch bind inactive
CSc1nsc2nc(=O)c(/C=C3\C=Nc4ccccc43)c(N)n12	Keap1-Nrf2 PPI 14 | Keap1 Kelch bind 0.74
CCOc1ccc(C(=O)COC(=O)c2nn(CC)c(=O)c3ccccc23)cc1	Keap1-Nrf2 PPI 21, LANA-H2A inh 13 (no result: CAL PDZ FP-2) | Keap1 Kelch bind inactive
c1ccc(Nc2nc3ccccc3n3nnnc23)cc1	Keap1-Nrf2 PPI 24 | Keap1 Kelch bind inactive | Dye-only ctr inactive
